Laboratory results taken from ChEMBL document CHEMBL3227984, “5-Substituted uracil arabinonucleosides as potential antiviral agents” (J Med Chem, 1979).
Activity calls are given as the source filed them. The calls are words filed in the database; no cut-off is given here.

Tests used:
[1] = Dissociation constant, pKa of the compound; assay type: physicochemical
Human alphaherpesvirus 1 [2] = experiment: Antiviral activity against HSV1 KOS infected in primary rabbit kidney cells assessed as inhibition of virus-induced cytopathogenicity; assay type: functional
[3] = Cytotoxicity against human skin fibroblasts assessed as change in cell morphology; conditions: skin fibroblast
[4] = Cytotoxicity against primary rabbit kidney cells assessed as change in cell morphology; assay type: cell-based, Oryctolagus cuniculus
Human alphaherpesvirus 1 [5] = experiment: Antiviral activity against HSV1 KOS infected in human skin fibroblasts assessed as inhibition of virus-induced cytopathogenicity; assay type: functional, organism-based
[6] = tested on: Vesicular stomatitis virus; experiment: Antiviral activity against Vesicular stomatitis virus infected in primary rabbit kidney cells assessed as inhibition of virus-induced cytopathogenicity; assay type: functional
[7] = Cytotoxicity against primary rabbit kidney cells assessed as inhibition of DNA synthesis by labeled thymidine/2'-deoxyuridine assay; assay type: cell-based, Oryctolagus cuniculus
How it was run: (§1)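 DNA synthesis in cultures (primary rabbit kidney cells or human skin fibroblasts) exposed to the analogues was monitored by incorporation of labeled thymidine or labeled 2'-deoxyuridine.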

[8] = Cytotoxicity against human skin fibroblasts assessed as inhibition of DNA synthesis by labeled thymidine/2'-deoxyuridine assay; conditions: skin fibroblast; how it was run: as §1

SMILES | pKa [1] | ID50 (Human alphaherpesvirus 1 [2]) | Activity [3] | Activity [4] | Antiviral activity (Human alphaherpesvirus 1 [5]) | ID50 [6] | Activity [7] | Activity [8]
O=c1[nH]c(=O)n([C@@H]2O[C@H](CO)[C@@H](O)[C@@H]2O)cc1I | 8 |  |  |  |  |  |  | 
Cc1cn([C@@H]2O[C@H](CO)[C@@H](O)[C@@H]2O)c(=O)[nH]c1=O |  | 3.9 ×10⁻⁷ M | Non-toxic | Non-toxic | Active | >1 ×10⁻⁴ M |  | 
O=c1ccn([C@@H]2O[C@H](CO)[C@@H](O)[C@@H]2O)c(=O)[nH]1 [ARAURIDINE] |  | 4.1 ×10⁻⁵ M | Non-toxic | Non-toxic | Active | >1 ×10⁻⁴ M |  | 
N#Cc1cn([C@@H]2O[C@H](CO)[C@@H](O)[C@@H]2O)c(=O)[nH]c1=O | 6.8 | >3.7 ×10⁻⁴ M | Non-toxic | Non-toxic | Active | >1 ×10⁻⁴ M | Non-toxic | Non-toxic
O=c1[nH]c(=O)n([C@@H]2O[C@H](CO)[C@@H](O)[C@@H]2O)cc1O | 7.8 | >3.9 ×10⁻⁴ M | Non-toxic | Non-toxic | Active | >1 ×10⁻⁴ M | Non-toxic | Non-toxic
O=c1[nH]c(=O)n([C@@H]2O[C@H](CO)[C@@H](O)[C@@H]2O)cc1Br | 8 |  |  |  |  |  |  | 
O=c1[nH]c(=O)n([C@@H]2O[C@H](CO)[C@@H](O)[C@@H]2O)cc1[N+](=O)[O-] | 5.7 | >6.9 ×10⁻⁴ M | Non-toxic | Non-toxic | Active | >1 ×10⁻⁴ M | Non-toxic | Non-toxic
